Data on 24 compounds can be found in ChEMBL document CHEMBL3232871, “Synthesis and structure-activity analysis of diphenylpyrazolodiazene inhibitors of the HIV-1 Nef virulence factor” (Bioorg Med Chem Lett, 2014).

The test system of series [1] is TZM-bl. The series can be described thus: Inhibition of HIV protein Nef in TZM-bl cells assessed decrease in HIV infectivity at 3 uM after 48 hrs by TZM-bl HIV infectivity assay. The series is classed as cell-based. Particulars: Human immunodeficiency virus. The method in brief:
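TZM-bl reporter cells (HIV-1 LTR-driven luciferase) received compound at 3 μM and were then infected with wild-type HIV-1 NL4-3. Luciferase was read 48 h later. Signal from cells infected with Nef-defective HIV was subtracted, and values are mean percent of untreated-cell control ± SEM.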

Series [2] in a line: Cytotoxicity against human TZM-bl cells by Cell Titer Blue cell viability assay. Format: cell-based. The method in brief:
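Viability of TZM-bl reporter cells was measured by Cell Titer Blue at the same compound concentration used in the HIV-1 infectivity assay (3 μM).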
For orientation: Resazurin is reduced to fluorescent resorufin, in cell work by metabolically active cells.

SMILES strings stand for the structures. Active and inactive are the calls of the source. The calls are words filed in the database; no cut-off is given here.

Regarding `NC(=S)n1nc(-c2ccc(C(F)(F)F)cc2)c(/N=N/c2cccc(Cl)c2)c1O`, in series [1], the “Nef inhibition activity call (active/inactive)” value is “Active”. For the same compound, the Activity entry in series [2] is on record as “Non-toxic”. On to `COc1ccc(/N=N/c2c(-c3ccc([N+](=O)[O-])cc3)n[nH]c2O)cc1`, for which, in series [1], the “Nef inhibition activity call (active/inactive)” value is “Active”. For the same compound, the Activity result in series [2] is “Non-toxic”.

Regarding `Oc1[nH]nc(-c2ccccc2)c1/N=N/c1ccccc1`, the “Nef inhibition activity call (active/inactive)” value in series [1] was “inactive”. In addition, the Activity entry in series [2] is recorded as “Non-toxic”.

Take `NC(=S)n1nc(-c2ccc([N+](=O)[O-])cc2)c(/N=N/c2cccc(F)c2)c1O`: in series [2], the Activity result was “Non-toxic”. Consider `NC(=O)n1nc(-c2ccc([N+](=O)[O-])cc2)c(/N=N/c2cccc(Cl)c2)c1O`, for which the “Nef inhibition activity call (active/inactive)” value in series [1] was “inactive”. In addition, the Activity result in series [2] is reported as “Non-toxic”. In the case of `NC(=O)n1nc(-c2ccc([N+](=O)[O-])cc2)c(/N=N/c2cncc(Cl)c2)c1O`, the Activity result in series [2] is given as “Non-toxic”.

Take `NC(=S)n1nc(-c2ccc([N+](=O)[O-])cc2)c(/N=N/c2ccccc2Cl)c1O`: the “Nef inhibition activity call (active/inactive)” value in series [1] was “inactive”. In addition, in series [2], the Activity entry is “Non-toxic”. `NC(=O)n1nc(-c2ccc(F)cc2)c(/N=N/c2cccc(Cl)c2)c1O`: in series [1], the “Nef inhibition activity call (active/inactive)” value was “Active”. In addition, in series [2], the Activity result is “Non-toxic”. For `COc1ccc(-c2nn(C(N)=S)c(O)c2/N=N/c2cccc(Cl)c2)cc1` the same measures were “inactive” and “Non-toxic”. `COc1cccc(/N=N/c2c(-c3ccc([N+](=O)[O-])cc3)nn(C(N)=S)c2O)c1`: in series [1], the “Nef inhibition activity call (active/inactive)” value was “inactive”. For the same compound, the Activity entry in series [2] is listed as “Non-toxic”.

For the compound `NC(=O)n1nc(-c2ccc(F)cc2)c(/N=N/c2cncc(Cl)c2)c1O`, in series [2], the Activity entry is listed as “Non-toxic”. Take `COc1ccccc1/N=N/c1c(-c2ccc([N+](=O)[O-])cc2)nn(C(N)=S)c1O`: the “Nef inhibition activity call (active/inactive)” value in series [1] is “inactive”. The Activity result in series [2] is recorded as “Non-toxic”. For `NC(=S)n1nc(-c2ccccc2)c(/N=N/c2cccc(Cl)c2)c1O` the same measures were “inactive” and “Non-toxic”. Taken in the same sequence, the figures for `NC(=S)n1nc(-c2ccc([N+](=O)[O-])cc2)c(/N=N/c2cccnc2)c1O` were “Active” and “Non-toxic”. For the compound `NC(=S)n1nc(-c2ccc([N+](=O)[O-])cc2)c(/N=N/c2cncc(Cl)c2)c1O`, the “Nef inhibition activity call (active/inactive)” value in series [1] was “Active”. Besides, in series [2], the Activity result is “Non-toxic”. For the compound `NC(=S)n1nc(-c2ccc([N+](=O)[O-])cc2)c(/N=N/c2ccccc2F)c1O`, the Activity result in series [2] is recorded as “Non-toxic”. The same measure, in the same setting: then `NC(=O)n1nc(-c2ccc(F)cc2)c(/N=N/c2cccnc2)c1O`, with “Non-toxic”; and `NC(=S)n1nc(-c2ccc([N+](=O)[O-])cc2)c(/N=N/c2ccc(F)cc2)c1O`, with “Non-toxic”. Still for that read-out and setting: then `NC(=O)n1nc(-c2ccc([N+](=O)[O-])cc2)c(/N=N/c2ccc(Cl)cc2)c1O`, with “Non-toxic”; and `NC(=S)n1nc(-c2ccc([N+](=O)[O-])cc2)c(/N=N/c2cccc(Cl)c2)c1O`, with “Non-toxic”. Regarding `NC(=S)n1nc(-c2ccc([N+](=O)[O-])cc2)c(/N=N/c2ccc(Cl)cc2)c1O`, the “Nef inhibition activity call (active/inactive)” value in series [1] was “Active”. For the same compound, the Activity result in series [2] is given as “Non-toxic”.

Take `NC(=O)n1nc(-c2ccc([N+](=O)[O-])cc2)c(/N=N/c2cccnc2)c1O`: the Activity entry in series [2] is listed as “Non-toxic”. Regarding `Oc1[nH]nc(-c2ccc(F)cc2)c1/N=N/c1cccnc1`, the Activity result in series [2] is reported as “Non-toxic”. Regarding `Oc1[nH]nc(-c2ccc(F)cc2)c1/N=N/c1cncc(Cl)c1`, the “Nef inhibition activity call (active/inactive)” value in series [1] is “inactive”. Also, the Activity result in series [2] is “Non-toxic”.
